We go through 27 compounds from ChEMBL document CHEMBL1140689, “Benzyl amide-ketoacid inhibitors of HIV-integrase” (Bioorg Med Chem Lett, 2007).

pEC50, pIC50: −log10 of the molar value. Some results are limits rather than exact numbers.

As a reminder, the pIC50 is the IC50 on a negative log10 scale, so that one unit is a factor of ten. Usually pEC50 stands for the EC50 on a negative log10 scale, so that one unit is a factor of ten.

Biological target in one assay: not listed separately
The assay can be described thus: Inhibition of HIV1 recombinant integrase. Details: species or system Human immunodeficiency virus 1.
Conditions: not given
In short, it runs like this: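 Strand-transfer scintillation proximity readout. 5 pmol biotin-labeled substrate DNA bound to 100 μg streptavidin SPA beads. Recombinant integrase (0.26 ng) loaded onto the beads for 90 min at 37 °C, and unbound enzyme washed off. Inhibitors then added with 0.1 fmol 33P-labeled target DNA. Reaction stopped with EDTA (10 mM final). Integration measured as scintillation CPM.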
With `Cc1ccccc1CNC(=O)/C=C(\O)C(=O)O`, the negative logarithm of the IC50 (pIC50) is 5.89.
On the same count and under the same terms, in the case of `O=C(/C=C(\O)C(=O)O)NCc1cc(F)cc(F)c1` it was 5.77.
On to `O=C(/C=C(\O)C(=O)O)NCc1ccc([N+](=O)[O-])cc1`, for which the negative-log IC50 (pIC50) is 5.68.
With `O=C(/C=C(\O)C(=O)O)NCc1cccc(Cl)c1Cl`, the pIC50 was 6.70.
As to `O=C(/C=C(\O)C(=O)O)NCc1ccccc1`, the pIC50 was 6.52.
On the same count and under the same terms, the same measure for `O=C(/C=C(\O)C(=O)O)NCc1cccc(F)c1`: 5.92.
Same read-out and setting: the same measure for `O=C(/C=C(\O)C(=O)O)NCc1ccc(F)cc1`: 6.70; for `CN(Cc1ccc(F)cc1)C(=O)/C=C(\O)C(=O)O`: 6.96.
Same read-out and setting: in the case of `O=C(/C=C(\O)C(=O)O)NCc1cccc(Cl)c1` it was 6.22; in that of `CC(C)(C)c1ccc(CNC(=O)/C=C(\O)C(=O)O)cc1`, 3.74; in that of `COc1ccc(CNC(=O)/C=C(\O)C(=O)O)c(OC)c1`, 5.12.
On to `COc1ccc(CNC(=O)/C=C(\O)C(=O)O)cc1Cl`, for which the pIC50 was 6.52.
As to `Cc1ccc(CNC(=O)/C=C(\O)C(=O)O)cc1F`, the pIC50 was 6.70.
Regarding `Cc1ccc(CNC(=O)/C=C(\O)C(=O)O)cc1`, the pIC50 is 5.85.
On the same count and under the same terms, the same measure for `COc1ccccc1CNC(=O)/C=C(\O)C(=O)O`: 6.30; for `C[C@@H](NC(=O)/C=C(\O)C(=O)O)c1ccccc1`: less than 3.52; for `C[C@H](NC(=O)/C=C(\O)C(=O)O)c1ccccc1`: 4.62.
The same measure, in the same setting: the same measure for `COc1cccc(CNC(=O)/C=C(\O)C(=O)O)c1`: 5.62.
On the same count and under the same terms, in the case of `COc1ccc(CNC(=O)/C=C(\O)C(=O)O)cc1` it was 5.38.
On to `O=C(/C=C(\O)C(=O)O)NCc1ccc(Cl)nc1`, for which the pIC50 is 6.15.
On to `O=C(/C=C(\O)C(=O)O)NCc1ccccc1F`, for which the pIC50 is 5.74.
On the same count and under the same terms, the same measure for `CC(NC(=O)/C=C(\O)C(=O)O)c1ccc(F)cc1` (centres undefined): 5.52; for `O=C(/C=C(\O)C(=O)O)NCc1ccccc1Cl`: 5.77; for `O=C(/C=C(\O)C(=O)O)NCc1ccc(Cl)cc1`: 5.96.
The same measure, in the same setting: in the case of `O=C(/C=C(\O)C(=O)O)NCc1ccc(C(F)(F)F)cc1` it was 5.05.
Same read-out and setting: the same measure for `Cc1cccc(CNC(=O)/C=C(\O)C(=O)O)c1`: 6.52.

A further assay deals with Human immunodeficiency virus 1. Nature of the assay: Antiviral activity against luciferase containing HIV1 NL4-3 virus in MT2 cells. The class given is functional, organism-based. The settings on record: Human immunodeficiency virus 1, NL4-3, MT2.
Take `CC1(C)OC(=O)/C(=C/C(=O)NCc2ccc(F)cc2)O1`: the pEC50 was 5.92.
`O=C(/C=C(\O)C(=O)O)NCc1ccc(F)cc1` showed a pEC50 of 5.23.
Still for that read-out and setting: the same measure for `CN(Cc1ccc(F)cc1)C(=O)/C=C(\O)C(=O)O`: 6.22.
